Experimental data: ChEMBL document CHEMBL3045217, “Factors affecting the synergy of thiabendazole, sodium bicarbonate, and heat to control postharvest green mold of citrus fruit” (J Agric Food Chem, 2008)

Columns and labels:
Fruit [1] = assay: Drug residues in Citrus sinensis cvs. Valencia late (Valencia oranges) at 600 mg/L treated for 1 min at 20 degC postharvest measured after 20 days of storage at 17 degC in presence of 0.5% SBC by GC analysis; assay type: ADME
How it was run: (§1)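 'Valencia' oranges were dipped 1 min in TBZ at 600 mg/L (20 °C, ±0.5, 1 or 2% wt/vol SBC), 400 mg/L (40 °C, ±SBC) or 200 mg/L (50 °C, alone), then air-dried. They were sampled at 0, 10 and 20 days at 17 °C. Peel of five fruit was frozen, and 5 g of homogenate was extracted with ethyl acetate/hexane (1/1) plus NaCl. The extract was dried under N2, taken up in acetone and analysed by GC. Results are mg/kg on a whole-fruit basis.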

Penicillium digitatum [2] = assay: Fungicidal activity against Penicillium digitatum infected Valenica oranges assessed as fruit weight loss at 400 mg/L treated for 1 min at 40 degC postharvest at 20 hr after fungal conidial inoculation measured after 7 days of storage at 17 degC (water Rvb = 3.42%); assay type: functional
Penicillium digitatum [3] = assay: Fungicidal activity against TBZ-sensitive Penicillium digitatum infected Nova mandarins assessed as postharvest green mold incidence at 400 mg/L treated for 1 min at 40 degC at 20 hr after fungal conidial inoculation measured after 5 days of storage at 20 degC (water Rvb = 100%); assay type: functional
How it was run: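 Fruit were surface-disinfected in 1 g/L hypochlorite for 30 s, rinsed, dried, then wounded twice equatorially (2 mm × 2 mm rod). Inoculation was a 1 min dip in P. digitatum conidia, 1 × 10^5 conidia/mL final. Fruit were held 20 h at 20 °C and 90% RH, dipped 1 min (SBC wt/vol), and air-dried. Storage was 20 °C, 90% RH. Decay incidence (% fruit with lesions) was scored at 5 d for mandarins and 7 d for oranges. Three replicates of 40 fruit were used; arcsin-transformed data were compared by LSD, p ≤ 0.05.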

Fruit [4] = assay: Drug residues in Citrus sinensis cvs. Valencia late (Valencia oranges) at 600 mg/L treated for 1 min at 20 degC postharvest measured immediately post-drug treatment in presence of 0.5% SBC by GC analysis; assay type: ADME; how it was run: as §1
Penicillium digitatum [5] = assay: Fungicidal activity against TBZ-resistant Penicillium digitatum infected Nova mandarins assessed as postharvest green mold incidence at 600 mg/L treated for 1 min at 20 degC at 20 hr after fungal conidial inoculation measured after 5 days of storage at 20 degC in presence of 1% SBC (water Rvb = 83.3%); assay type: functional
Fruit surface [6] = assay: Drug residues on Citrus sinensis cvs. Salustiana (Salustiana oranges) fruit surface at 600 mg/L treated for 1 min at 20 degC postharvest measured after overnight incubation at 17 degC in presence of 2% SBC by GC analysis; assay type: ADME
How it was run: (§2)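 'Salustiana' oranges were washed with water and air-dried. They were dipped 1 or 3 min in TBZ 600 mg/L at 20 or 50 °C, or 1 min in TBZ 600 mg/L plus 2% SBC at 20 °C, then dried overnight at 17 °C in the dark. Surface residue was taken by water extraction and wax residue by chloroform extraction. Inner residue was measured in fruit after both extractions. Extracts were dried under N2, taken up in acetone and analysed by GC. Values are mg/kg on a whole-fruit basis.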

Penicillium digitatum [7] = assay: Fungicidal activity against Penicillium digitatum infected Valenica oranges assessed as fruit weight loss at 600 mg/L treated for 1 min at 20 degC postharvest at 20 hr after fungal conidial inoculation measured after 7 days of storage at 17 degC in presence of 2% SBC (water Rvb = 3.94%); assay type: functional
Penicillium digitatum [8] = assay: Fungicidal activity against Penicillium digitatum infected Valenica oranges assessed as fruit weight loss at 200 mg/L treated for 1 min at 50 degC postharvest at 20 hr after fungal conidial inoculation measured after 7 days of storage at 17 degC (water Rvb = 3.23%); assay type: functional
Fruit [9] = assay: Drug residues in Citrus sinensis cvs. Valencia late (Valencia oranges) at 400 mg/L treated for 1 min at 40 degC postharvest measured after 20 days of storage at 17 degC in presence of 2% SBC by GC analysis; assay type: ADME; how it was run: as §1
Penicillium digitatum [10] = assay: Fungicidal activity against TBZ-resistant Penicillium digitatum infected Valencia oranges assessed as postharvest green mold incidence at 200 mg/L treated for 1 min at 50 degC at 20 hr after fungal conidial inoculation measured after 7 days of storage at 20 degC (water Rvb = 56.7%); assay type: functional
Fruit [11] = assay: Total drug residues in Citrus sinensis cvs. Salustiana (Salustiana oranges) fruit at 600 mg/L treated for 1 min at 20 degC postharvest measured after overnight incubation at 17 degC in presence of 2% SBC by GC analysis; assay type: ADME
How it was run: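 'Salustiana' oranges were water-washed, dried, dipped, then dried overnight at 17 °C in the dark. Unextracted fruit were used for total residues. Peel from five oranges was frozen at -18 °C. 5 g homogenized peel was extracted with 10 mL ethyl acetate/hexane (1/1) plus 2 g NaCl, shaken 30 min, then 1 mL of organic layer was dried under N2, redissolved in acetone, and run by GC without cleanup. Results are on a whole-fruit basis.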

Penicillium digitatum [12] = assay: (§3) Fungicidal activity against TBZ-resistant Penicillium digitatum infected Nova mandarins assessed as postharvest green mold incidence at 400 mg/L treated for 1 min at 40 degC at 20 hr after fungal conidial inoculation measured after 5 days of storage at 20 degC in presence of 2% SBC (water Rvb = 61.7%); assay type: functional
Fruit [13] = assay: Drug residues in Citrus sinensis cvs. Valencia late (Valencia oranges) at 400 mg/L treated for 1 min at 40 degC postharvest measured after 10 days of storage at 17 degC in presence of 2% SBC by GC analysis; assay type: ADME; how it was run: as §1
Cuticular wax = assay: Drug residues in Citrus sinensis cvs. Salustiana (Salustiana oranges) cuticular wax at 600 mg/L treated for 3 min at 20 degC postharvest measured after overnight incubation at 17 degC by GC analysis; assay type: ADME; conditions: 0.05 h; how it was run: as §2
Penicillium digitatum [14] = assay: Fungicidal activity against Penicillium digitatum infected Valenica oranges assessed as fruit weight loss at 600 mg/L treated for 1 min at 20 degC postharvest at 20 hr after fungal conidial inoculation measured after 21 days of storage at 17 degC (water Rvb = 7.98%); assay type: functional
Penicillium digitatum [15] = assay: as §3, with “0.5%” for “2%”, “83.3%)” for “61.7%)”; assay type: functional
Fruit surface [16] = assay: Drug residues on Citrus sinensis cvs. Salustiana (Salustiana oranges) fruit surface at 600 mg/L treated for 1 min at 50 degC postharvest measured after overnight incubation at 17 degC by GC analysis; assay type: ADME; how it was run: as §2
Fruit [17] = assay: Drug residues in Citrus sinensis cvs. Valencia late (Valencia oranges) at 400 mg/L treated for 1 min at 40 degC postharvest measured after 20 days of storage at 17 degC in presence of 1% SBC by GC analysis; assay type: ADME; how it was run: as §1
Penicillium digitatum [18] = assay: Fungicidal activity against Penicillium digitatum infected Valenica oranges assessed as fruit weight loss at 600 mg/L treated for 1 min at 20 degC postharvest at 20 hr after fungal conidial inoculation measured after 14 days of storage at 17 degC in presence of 2% SBC (water Rvb = 8.02%); assay type: functional
Penicillium digitatum [19] = assay: Fungicidal activity against Penicillium digitatum infected Valenica oranges assessed as fruit weight loss at 600 mg/L treated for 1 min at 20 degC postharvest at 20 hr after fungal conidial inoculation measured after 14 days of storage at 17 degC in presence of 0.5% SBC (water Rvb = 7.44%); assay type: functional

c1ccc2[nH]c(-c3cscn3)nc2c1 [THIABENDAZOLE]
Drug uptake (Fruit [1]): 1.31 mg/kg | Activity (Penicillium digitatum [2]): 3.22% | Activity (Penicillium digitatum [3]): 1.7% | Drug uptake (Fruit [4]): 1.25 mg/kg | Activity (Penicillium digitatum [5]): 65% | Drug uptake (Fruit surface [6]): 0.53 mg/kg | Activity (Penicillium digitatum [7]): 4.81% | Activity (Penicillium digitatum [8]): 2.98% | Drug uptake (Fruit [9]): 0.58 mg/kg | Activity (Penicillium digitatum [10]): 37.5% | Drug uptake (Fruit [11]): 0.91 mg/kg | Activity (Penicillium digitatum [12]): 23.3% | Drug uptake (Fruit [13]): 0.65 mg/kg | Drug uptake (Cuticular wax): 0.11 mg/kg | Activity (Penicillium digitatum [14]): 8.85% | Activity (Penicillium digitatum [15]): 70% | Drug uptake (Fruit surface [16]): 0.66 mg/kg | Drug uptake (Fruit [17]): 0.71 mg/kg | Activity (Penicillium digitatum [18]): 9.38% | Activity (Penicillium digitatum [19]): 8.15%
